# In PubChem BioAssay:
# The list shows a part of the results. Active and inactive are the calls of the source.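 The calls were made as follows, unless noted: active = at 20 µM dose, 40% or more inhibition averaged across four replicates; inactive = the rest.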
# How the values were obtained:
# [1] = Peg3 promoter reporter inhibitors, retest, confirmation, cell-based, HeLa, luciferase reporter, single concentration (AID 602417); conditions: HeLa PEG-Prom luciferase reporter, luminescence, overnight; at 20 µM; stronger effect = higher value
# [2] = target: PEG-3 (UniProt Q6IN02); test: Peg3 promoter luciferase inhibitors, potency, dose response, cell-based, HeLa, CREF/GAPDH counter-screen panel (AID 624167); conditions: CREF/GAPDH counter-screens; HeLa PEG-Prom luciferase reporter, overnight, run 1, dose range 1, at 100 µM (top of the series) unless noted
# Sequence of PEG-3 (Q6IN02 whole entry, looked up): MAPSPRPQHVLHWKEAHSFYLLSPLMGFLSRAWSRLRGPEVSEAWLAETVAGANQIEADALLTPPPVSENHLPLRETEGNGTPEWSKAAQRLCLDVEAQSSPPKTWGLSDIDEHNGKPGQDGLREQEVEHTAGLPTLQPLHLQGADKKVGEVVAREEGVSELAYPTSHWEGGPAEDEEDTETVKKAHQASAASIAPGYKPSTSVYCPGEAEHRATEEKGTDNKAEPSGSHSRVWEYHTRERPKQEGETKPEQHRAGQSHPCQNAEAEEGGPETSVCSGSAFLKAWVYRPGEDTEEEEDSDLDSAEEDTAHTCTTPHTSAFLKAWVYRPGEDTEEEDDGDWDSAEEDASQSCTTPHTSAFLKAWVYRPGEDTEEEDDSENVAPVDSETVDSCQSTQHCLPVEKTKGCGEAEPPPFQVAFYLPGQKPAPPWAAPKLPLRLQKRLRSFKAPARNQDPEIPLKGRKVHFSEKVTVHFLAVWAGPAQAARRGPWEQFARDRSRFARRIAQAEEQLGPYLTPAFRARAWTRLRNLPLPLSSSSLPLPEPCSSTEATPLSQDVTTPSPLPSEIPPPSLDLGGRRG
# [3] = target: PEG-3 (UniProt Q6IN02); test: as above; conditions: CREF/GAPDH counter-screens; HeLa PEG-Prom luciferase reporter, overnight, run 2, dose range 1, at 100 µM (top of the series) unless noted
# [4] = target: Tumor necrosis factor receptor superfamily member 10B (Homo sapiens) (UniProt O14763); test: caspase-8 TRAIL sensitization, hit retest, confirmation, cell-based, NB7+caspase-8, with/without TRAIL, luminescence panel (AID 651596; in the data active = activity above about 50%); conditions: NB7 neuroblastoma + caspase-8, TRAIL sensitization, luminescence viability, with TRAIL, mean of runs, at 10 µM, stronger effect = higher value
# Sequence of Tumor necrosis factor receptor superfamily member 10B (Homo sapiens) (O14763 whole entry, looked up): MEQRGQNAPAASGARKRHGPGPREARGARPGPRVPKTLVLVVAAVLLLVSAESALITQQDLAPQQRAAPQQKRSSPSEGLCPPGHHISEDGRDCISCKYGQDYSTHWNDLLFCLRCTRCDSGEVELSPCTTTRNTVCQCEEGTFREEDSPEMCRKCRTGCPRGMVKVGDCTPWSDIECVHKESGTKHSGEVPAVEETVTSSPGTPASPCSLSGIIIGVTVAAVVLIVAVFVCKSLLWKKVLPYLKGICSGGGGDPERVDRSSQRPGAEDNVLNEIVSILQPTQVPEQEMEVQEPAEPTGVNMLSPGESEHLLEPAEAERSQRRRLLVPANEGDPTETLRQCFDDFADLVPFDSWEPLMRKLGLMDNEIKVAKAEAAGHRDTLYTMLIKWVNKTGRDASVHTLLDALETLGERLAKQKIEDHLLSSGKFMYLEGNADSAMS
# [5] = as above; conditions: NB7 neuroblastoma + caspase-8, without TRAIL, luminescence viability, without TRAIL, mean of runs, at 10 µM
# [6] = inhibitors of PAF-induced NF-kB signaling, retest, confirmation, cell-based, GFP fluorescence, single concentration (AID 602472; in the data active = inhibition above about 40%;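 also: stimulus PAF is a Pseudomonas aeruginosa filtrate and not platelet activating factor; plate controls were DMSO wells with stimulus for no effect and unstimulated DMSO wells for full effect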); conditions: KKLEB CF airway cells, overnight, at 5 µM, stronger effect = higher value
# Summary of the method: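 Test system: KKLEB immortalized cystic fibrosis airway epithelial cells with NFkB-GFP reporter / Buffer or medium: medium with 2% FBS for cells, serum-free medium for stimulus / Also added: Pseudomonas aeruginosa filtrate (PAF) as NFkB-activating stimulus / Doses: 5 µM single dose / Timing: compound pretreatment 2 h at 37 °C, 5% CO2, then overnight PAF stimulation / Technique: GFP fluorescence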
# [7] = inhibitors of PAF-induced NFkB signaling in CF airway cells, dose response, cell-based, uHTS hits, panel, cytotoxicity readout (AID 624344); conditions: CF bronchial epithelial cells, PAF-induced NFkB reporter inhibition, with PAF, run 1; at 79 µM (top of the series) unless noted
# [8] = as above; conditions: CF bronchial epithelial cells, PAF-induced NFkB reporter inhibition, with PAF, run 2; at 79 µM (top of the series) unless noted
compound,measurement,setting,value
CCOc1ccc2nc(N(CCCN(C)C)C(=O)c3ccc(C(=O)c4ccccc4)cc3)sc2c1,inhibition,[1],97.7% (active)
same,inhibition,[2],102%
same,inhibition,[3],101%
same,activity,[4],87.4%
same,activity,[5],98.2%
O=C(CSc1nc(Nc2ccccc2)nc(N2CCOCC2)n1)Nc1cc(Cl)ccc1O,inhibition,[1],78.8% (active)
same,inhibition,[2],98.4%
same,inhibition,[3],101%
CC(C)c1ccc2c(c1)c(SC(C)(C)C)c(CC(C)(C)C(=O)O)n2Cc1ccc(Cl)cc1,inhibition,[6],41.5% (active)
COc1ccc(OC)c(Cc2cnc3nc(N)nc(N)c3c2C)c1,inhibition,[1],66.8% (active)
same,inhibition,[2],88.7%
same,inhibition,[3],86.7%
NS(=O)(=O)c1ccc(N=Nc2c(O)[nH]c3ccc(Br)cc23)cc1,inhibition,[1],0.42% (inactive)
CCCCNc1c(-c2cccc(Sc3ccc(OC)cc3)c2)nc2ccccn12,inhibition,[1],95.6% (active)
same,inhibition,[2],94.7%
same,inhibition,[3],81.9%
COc1ccc(-c2cc(C(=O)N(C)Cc3ccc(OC)c(OC)c3OC)c3ccccc3n2)cc1OC,inhibition,[1],60.4% (active)
same,inhibition,[2],68.7%
same,inhibition,[3],72.5%
CNC(=O)c1ccsc1NC(=O)c1ccc(S(=O)(=O)N2CCc3ccccc32)cc1,inhibition,[1],52.4% (active)
same,inhibition,[2],65%
same,inhibition,[3],63.5%
COc1ccc(CN(C)C(=O)c2cc(-c3ccc(C)cc3C)nc3ccccc23)c(OC)c1OC,inhibition,[1],75.2% (active)
same,inhibition,[6],61.6% (active)
same,inhibition,[2],102%
same,inhibition,[3],102%
same,inhibition,[7],103%
same,inhibition,[8],111%
O=C(NCCN1CCOCC1)c1ccc(/C=C2\Sc3ccccc3N(Cc3ccc(F)cc3)C2=O)cc1,inhibition,[1],42.8% (active)
Cc1ncc(CC(=O)n2cc(C(=O)c3cc(Cl)ccc3O)cn2)s1,inhibition,[6],47.9% (active)
same,inhibition,[7],100%
same,inhibition,[8],108%
Cc1ccc(NC(=O)Nc2nnc(-c3ccncc3)s2)cc1,inhibition,[6],59.6% (active)
same,inhibition,[7],103%
same,inhibition,[8],114%
